Key:
Human alphaherpesvirus 1 [1] = assay: Antiviral activity against Herpes simplex virus KOS infected in HEL cells assessed as inhibition of virus-induced cytopathicity; assay type: functional, organism-based
Summary of the method: (§1)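 Confluent HEL cell cultures were inoculated with 100 CCID50 of virus in the presence of varying compound concentrations. Cytopathicity or plaque formation was scored once untreated infected controls reached completion. EC50 is the concentration inhibiting virus-induced cytopathicity by 50%.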

Vaccinia virus = assay: Antiviral activity against Vaccinia virus Lederle infected in HEL cells assessed as inhibition of virus-induced cytopathicity; assay type: functional, organism-based; details: Orthopoxvirus vaccinia; summary of the method: as §1
[2] = Cytotoxicity against HEL cells assessed as change in cellular morphology by microscopic analysis; assay type: cell-based; details: human, read-out: MIC
Summary of the method: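 Uninfected HEL monolayers were exposed to compound. Minimal cytotoxic concentration is the concentration causing microscopically visible alteration of cell morphology.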

[3] = tested on: Human immunodeficiency virus 2; assay: Antiviral activity against Human immunodeficiency virus type 2 ROD infected in human CEM cells assessed as inhibition of virus-induced giant cell formation after 4 to 5 days by microscopic analysis; assay type: functional, organism-based, ISOLATE ROD, CCRF-CEM
Summary of the method: (§2)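 CEM cells (~3×10^5/mL) were infected with 100 CCID50/mL HIV-1 IIIB or HIV-2 ROD with compound dilutions. After 4–5 days at 37°C, syncytium formation was scored microscopically. EC50 is the concentration inhibiting giant cell formation by 50%.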

[4] = (§3) Cytotoxicity against human CEM cells; assay type: cell-based, CCRF-CEM; details: CEM (CCRF-CEM) cells
[5] = tested on: Human immunodeficiency virus 1; assay: Antiviral activity against Human immunodeficiency virus 1 3B infected in human CEM cells assessed as inhibition of virus-induced giant cell formation after 4 to 5 days by microscopic analysis; assay type: functional, organism-based, CCRF-CEM; summary of the method: as §2
Human alphaherpesvirus 1 [6] = assay: Antiviral activity against thymidine kinase-deficient acyclovir-resistant Herpes simplex virus KOS infected in HEL cells assessed as inhibition of virus-induced cytopathicity; assay type: functional, organism-based; details: Human alphaherpesvirus 1, KOS; summary of the method: as §1
CCRF-CEM [7] = assay: Cytostatic activity against human CEM cells after 72 hrs by coulter counting analysis; assay type: functional, cell-based
Summary of the method: (§4)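 (5-7.5)×10^4 cells/well were incubated with compound at 37°C, for 48 h (L1210) or 72 h (CEM, HeLa), then counted by Coulter counter. IC50 is the concentration inhibiting proliferation by 50%.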

HeLa [8] = assay: Cytostatic activity against human HeLa cells after 72 hrs by coulter counting analysis; assay type: functional, cell-based; summary of the method: as §4
Human alphaherpesvirus 2 = assay: Antiviral activity against Herpes simplex virus G infected in HEL cells assessed as inhibition of virus-induced cytopathicity; assay type: functional, organism-based, strain G; summary of the method: as §1
L1210 = assay: Cytostatic activity against mouse L1210 cells after 48 hrs by coulter counting analysis; assay type: functional, cell-based; summary of the method: as §4
[9] = Antiproliferative activity against human M08 cells infected with HPV-16 after 96 hrs by trypan blue staining-based Neubauer haemocytometric analysis; assay type: functional, cell-based; details: M08, 96 h
Summary of the method: (§5)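 SiHa and HPV16+ M08 vulval keratinocytes (VIN3 biopsy-derived) were seeded at 4×10^3 cells/well; human epidermal keratinocytes (EpiLife medium) at 3.5×10^4 cells/well. All adhered 24 h, then were exposed to 0.1 and 1 μM compound in replicate for 96 h at 37°C. Cells were trypsinised, resuspended in PBS and counted in 0.4% trypan blue on a haemocytometer.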

[10] = Antiproliferative activity against human C33A cells after 72 hrs by flow cytometric analysis; assay type: cell-based, C-33-A
Summary of the method: (§6)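 SiHa (HPV16+), HeLa (HPV18+) and C33A (HPV-) cervical carcinoma lines grown in DMEM with 10% FBS at 37°C, 5% CO2. Seeded 4×10^3 cells/well and left to adhere 24 h. Treated in triplicate with 1, 10 and 100 μM of compound formulated in ~1% DMSO/PBS pH 7.4.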

SiHa [11] = assay: Antiproliferative activity against human SiHa cells infected with HPV-16 after 96 hrs by trypan blue staining-based Neubauer haemocytometric analysis; assay type: functional, cell-based; summary of the method: as §5
HeLa [12] = assay: Antiproliferative activity against human HeLa cells infected with HPV-18 after 72 hrs by flow cytometric analysis; assay type: functional, cell-based; summary of the method: as §6
[13] = Antiproliferative activity against human epidermal keratinocytes after 96 hrs by trypan blue staining-based Neubauer haemocytometric analysis; assay type: cell-based; details: Keratinocyte; summary of the method: as §5
SiHa [14] = assay: Antiproliferative activity against human SiHa cells infected with HPV-16 after 72 hrs by flow cytometric analysis; assay type: functional, cell-based; summary of the method: as §6
[15] = Prodrug activation assessed as carboxypeptidase Y (unknown origin)-mediated aminoacyl phosphonamidate ester formation at 3 mg at 25 degC up to 12 hrs by [31P]-NMR analysis
Summary of the method: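 Compound (3.0 mg) in acetone-d6 plus Trizma buffer pH 7.6 was recorded by 31P NMR at 25°C as control. Carboxypeptidase Y (0.1 mg in Trizma) was then added, and spectra were taken every 7 min over 12 h at 25°C.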

CCRF-CEM [16] = assay: as §3; assay type: cell-based; details: ccrf-cem
[17] = tested on: Human immunodeficiency virus 1; assay: microbe, parasite or virus in culture; details: Human immunodeficiency virus 1, 3B, MT2
[18] = Cytotoxicity against human MT2 cells
[19] = Human alphaherpesvirus 1, KOS, HEL
[20] = Human immunodeficiency virus 2, ISOLATE ROD, CCRF-CEM
[21] = Human immunodeficiency virus 1, 3B, CCRF-CEM
[22] = Human alphaherpesvirus 2, strain G, HEL

| Structure (SMILES) | EC50 (Human alphaherpesvirus 1 [1]; [19]) | EC50 (Vaccinia virus) | MCC [2] | EC50 [3, 20] | CC50 [4] | EC50 [5, 21] | EC50 (Human alphaherpesvirus 1 [6]) | IC50 (CCRF-CEM [7]; Homo sapiens, CCRF-CEM, 72 h) | IC50 (HeLa [8]; Homo sapiens, HeLa, 72 h) | EC50 (Human alphaherpesvirus 2; [22]) | IC50 (L1210; Mus musculus, L1210, 48 h) | IC50 ([10]; Homo sapiens, C-33-A, 72 h) | also measured |
| --- | --- | --- | --- | --- | --- | --- | --- | --- | --- | --- | --- | --- | --- |
| C[C@H](NP(=O)(COCCn1cnc2c(N)ncnc21)Oc1cccc2ccccc12)C(=O)OCc1ccccc1 (stereo not given in full) | 0.02 µM | 9.5 µM | > 100 µM | 0.05 µM | 0.12 µM | 0.03 µM | 0.7 µM | 0.12 µM | 1.6 µM | 0.008 µM | 0.041 µM | – | – |
| C[C@H](NP(=O)(COCCn1cnc2c(N)ncnc21)N[C@@H](C)C(=O)OCc1ccccc1)C(=O)OCc1ccccc1 | 0.7 µM | 5 µM | > 100 µM | 0.025 µM | 0.14 µM | 0.04 µM | 0.6 µM | 0.14 µM | 0.67 µM | 0.25 µM | 0.21 µM | – | – |
| C[C@H](NP(=O)(COCCn1cnc2c(N)ncnc21)N[C@@H](C)C(=O)OCC(C)(C)C)C(=O)OCC(C)(C)C | 0.3 µM | 2.7 µM | > 100 µM | 0.019 µM | 0.2 µM | 0.024 µM | 0.3 µM | 0.2 µM | 1.6 µM | 0.2 µM | 0.24 µM | 0.84 µM | IC50 [9]: 0.82 µM; IC50 (SiHa [11]): 0.83 µM; IC50 (HeLa [12]; Homo sapiens, HeLa, 72 h): 0.6 µM; IC50 [13]: 0.3 µM; IC50 (SiHa [14]): 0.66 µM |
| C[C@H](NP(=O)(COCCn1cnc2c(N)ncnc21)Oc1ccccc1)C(=O)OCC(C)(C)C (stereo not given in full) | 0.6 µM | 3.7 µM | > 100 µM | 0.044 µM | 0.4 µM | 0.056 µM | 0.55 µM | 0.4 µM | 2.2 µM | 0.15 µM | 0.15 µM | – | – |
| C[C@H](NP(=O)(COCCn1cnc2c(N)ncnc21)Oc1cccc2ccccc12)C(=O)OCC(C)(C)C (stereo not given in full) | 0.25 µM | 1.6 µM | > 100 µM | 0.019 µM | 0.045 µM | 0.032 µM | 0.2 µM | 0.045 µM | 0.92 µM | 0.1 µM | 0.068 µM | 0.54 µM | IC50 [9]: 0.048 µM; IC50 (SiHa [11]): 0.09 µM; IC50 (HeLa [12]; Homo sapiens, HeLa, 72 h): 0.5 µM; IC50 [13]: 0.076 µM; IC50 (SiHa [14]): 0.6 µM |
| C[C@H](NP(=O)(COCCn1cnc2c(N)ncnc21)Oc1cccc2c1CCCC2)C(=O)OCC(C)(C)C (stereo not given in full) | 0.13 µM | 1.3 µM | > 100 µM | 0.007 µM | 0.019 µM | 0.017 µM | 0.12 µM | 0.019 µM | 0.45 µM | 0.05 µM | 0.026 µM | – | Drug metabolism [15]: metabolite_detected |
| C[C@H](Cn1cnc2c(N)ncnc21)OCP(=O)(N[C@@H](C)C(=O)OCc1ccccc1)N[C@@H](C)C(=O)OCc1ccccc1 | 10 µM | 20 µM | > 100 µM | 0.014 µM | 6.9 µM | 0.03 µM | 7 µM | > 500 µM | > 500 µM | 3 µM | 120 µM | – | – |
| C[C@H](Cn1cnc2c(N)ncnc21)OCP(=O)(N[C@@H](C)C(=O)OCC(C)(C)C)N[C@@H](C)C(=O)OCC(C)(C)C | 1.5 µM | 6 µM | > 100 µM | 0.002 µM | 1.2 µM | 0.004 µM | 2 µM | 1.2 µM | 4 µM | 0.7 µM | 1.5 µM | 0.7 µM | IC50 (HeLa [12]; Homo sapiens, HeLa, 72 h): 0.54 µM; IC50 (SiHa [14]): 0.73 µM |
| C[C@H](Cn1cnc2c(N)ncnc21)OCP(=O)(N[C@@H](C)C(=O)OCc1ccccc1)Oc1cccc2ccccc12 (stereo not given in full) | 1.3 µM | 5.5 µM | > 100 µM | 0.011 µM | 4.4 µM | 0.019 µM | 0.8 µM | 4.4 µM | 11 µM | 0.7 µM | 3.7 µM | – | – |
| C[C@H](Cn1cnc2c(N)ncnc21)OCP(=O)(N[C@@H](C)C(=O)OCC(C)(C)C)Oc1ccccc1 (stereo not given in full) | 1.3 µM | 8 µM | > 100 µM | 0.012 µM | 2.3 µM | 0.018 µM | 1 µM | 2.3 µM | 8 µM | 0.7 µM | 4 µM | – | – |
| C[C@H](Cn1cnc2c(N)ncnc21)OCP(=O)(N[C@@H](C)C(=O)OCC(C)(C)C)Oc1cccc2c1CCCC2 (stereo not given in full) | 1.4 µM | 10.5 µM | > 100 µM | 0.009 µM | 2 µM | 0.011 µM | 5.5 µM | 2 µM | 5.3 µM | 1.4 µM | 1.3 µM | – | – |
| C[C@H](Cn1cnc2c(N)ncnc21)OCP(=O)(N[C@@H](C)C(=O)OCC(C)(C)C)Oc1cccc2ccccc12 (mixture of isomers) | – | – | – | – | – | – | – | – | – | – | – | – | EC50 (Human alphaherpesvirus 1 [1]; hel): 2 µM; EC50 ([3]; ccrf-cem): 0.004 µM; CC50 (CCRF-CEM [16]): 3.9 µM; IC50 ([10]; c-33-a): 6 µM; EC50 ([5]; ccrf-cem): 0.003 µM; IC50 (HeLa [12]; hela): 6.2 µM; IC50 (CCRF-CEM [7]; ccrf-cem): 3.9 µM; IC50 (HeLa [8]; hela): 12 µM; EC50 (Human alphaherpesvirus 2; hel): 0.8 µM; IC50 (L1210; l1210): 2.2 µM; IC50 (SiHa [14]): 7.8 µM |
| C[C@H](Cn1cnc2c(N)ncnc21)OCP(=O)(N[C@@H](C)C(=O)OCC(C)(C)C)Oc1cccc2ccccc12 (stereo in doubt; 15) | 1.5 µM | 4 µM | > 100 µM | 0.007 µM | 6.9 µM | – | 2 µM | 6.9 µM | 17 µM | 0.7 µM | – | 7.6 µM | EC50 ([5]; ccrf-cem): 0.009 µM; IC50 (HeLa [12]; hela): 0.53 µM; IC50 (L1210; l1210): 5.6 µM |
| Nc1ncnc2c1ncn2CCOCP(=O)(O)O [ADEFOVIR] | 4.7 µM | – | > 100 µM | 8.2 µM | ≥ 50 µM | 8.4 µM | 7 µM | 24 µM | 181 µM | 6.3 µM | 3 µM | 7.8 µM | – |
| CC(C)OC(=O)[C@H](C)N[P@](=O)(CO[C@H](C)Cn1cnc2c(N)ncnc21)Oc1ccccc1 [TENOFOVIR ALAFENAMIDE] | – | – | – | – | – | – | – | – | – | – | – | – | EC50 [17]: 0.005 µM; CC50 [18]: 40 µM |
| C[C@H](Cn1cnc2c(N)ncnc21)OCP(=O)(O)O [TENOFOVIR ANHYDROUS] | 105 µM | > 100 µM | > 100 µM | 3.7 µM | > 500 µM | 3.9 µM | 151 µM | 6.9 µM | 17 µM | 122 µM | 11 µM | – | – |

Source: ChEMBL document CHEMBL3232902, “PMPA and PMEA prodrugs for the treatment of HIV infections and human papillomavirus (HPV) associated neoplasia and cancer” (Eur J Med Chem, 2014)
